Source: ChEMBL document CHEMBL3352313 (J Med Chem, 2014)
Where a chain is given by its changes, count along the chain named.

Columns and labels:
[1] = target: Muscarinic acetylcholine receptor M3 (Homo sapiens, UniProt P20309); assay: Activity at human muscarinic acetylcholine receptor subtype 3 expressed in CHO cells by calcium mobilization assay; assay type: functional, cell-based
Procedure, shortened: (§1)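 Muscarinic subtype selectivity by fluorescence calcium mobilization in highly expressing CHO lines with similar receptor levels; Gi/o-coupled M2 and M4 cells co-transfected with chimeric Gqi5 to couple to Ca2+ mobilization. Read-outs are PAM EC50 and ACh max response. Mean ± SEM of at least three independent determinations.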

[2] = target: T1, Muscarinic acetylcholine receptor M2 (Homo sapiens, UniProt P08172); assay: Activity at human muscarinic acetylcholine receptor subtype 2 expressed in CHO cells co-transfected with chimeric Gqi5 by calcium mobilization assay; assay type: functional, cell-based; procedure, shortened: as §1
T1 sequence (P08172 whole entry): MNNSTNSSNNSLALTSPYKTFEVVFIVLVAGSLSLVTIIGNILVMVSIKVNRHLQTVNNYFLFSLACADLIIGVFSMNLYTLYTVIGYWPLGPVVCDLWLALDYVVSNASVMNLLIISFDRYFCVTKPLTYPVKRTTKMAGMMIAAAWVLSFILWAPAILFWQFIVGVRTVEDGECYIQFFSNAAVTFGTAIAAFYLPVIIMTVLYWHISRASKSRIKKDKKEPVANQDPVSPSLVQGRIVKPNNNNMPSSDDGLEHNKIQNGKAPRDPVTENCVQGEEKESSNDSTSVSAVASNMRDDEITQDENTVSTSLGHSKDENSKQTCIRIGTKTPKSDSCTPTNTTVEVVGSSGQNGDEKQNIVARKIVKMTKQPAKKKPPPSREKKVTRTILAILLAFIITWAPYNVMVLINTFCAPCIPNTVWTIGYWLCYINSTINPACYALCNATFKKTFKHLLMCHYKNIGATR

[3] = target: T2, Muscarinic acetylcholine receptor M1 (Homo sapiens, UniProt P11229); assay: Activity at human muscarinic acetylcholine receptor subtype 1 expressed in CHO cells by calcium mobilization assay; assay type: functional, cell-based; procedure, shortened: as §1
T2 sequence (P11229 whole entry): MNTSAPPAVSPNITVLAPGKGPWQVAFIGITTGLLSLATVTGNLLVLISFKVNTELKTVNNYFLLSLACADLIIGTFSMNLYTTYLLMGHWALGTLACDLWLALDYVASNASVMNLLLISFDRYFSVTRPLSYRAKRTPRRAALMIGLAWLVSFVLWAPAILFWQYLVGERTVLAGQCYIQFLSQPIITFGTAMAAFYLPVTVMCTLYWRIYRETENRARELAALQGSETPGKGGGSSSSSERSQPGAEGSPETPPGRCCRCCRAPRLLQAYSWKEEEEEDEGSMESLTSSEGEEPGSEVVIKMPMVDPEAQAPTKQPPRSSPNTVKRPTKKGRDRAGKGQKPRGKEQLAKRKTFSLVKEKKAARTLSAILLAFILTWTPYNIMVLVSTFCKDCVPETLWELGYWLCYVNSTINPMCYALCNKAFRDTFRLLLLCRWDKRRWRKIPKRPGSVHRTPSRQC

[4] = target: Muscarinic acetylcholine receptor M3 (Rattus norvegicus, UniProt P08483); assay: Activity at rat muscarinic acetylcholine receptor subtype 3 expressed in CHO cells by calcium mobilization assay; assay type: functional, cell-based; procedure, shortened: as §1
Chain of Muscarinic acetylcholine receptor M3 (Rattus norvegicus, UniProt P08483) (P08483 whole entry): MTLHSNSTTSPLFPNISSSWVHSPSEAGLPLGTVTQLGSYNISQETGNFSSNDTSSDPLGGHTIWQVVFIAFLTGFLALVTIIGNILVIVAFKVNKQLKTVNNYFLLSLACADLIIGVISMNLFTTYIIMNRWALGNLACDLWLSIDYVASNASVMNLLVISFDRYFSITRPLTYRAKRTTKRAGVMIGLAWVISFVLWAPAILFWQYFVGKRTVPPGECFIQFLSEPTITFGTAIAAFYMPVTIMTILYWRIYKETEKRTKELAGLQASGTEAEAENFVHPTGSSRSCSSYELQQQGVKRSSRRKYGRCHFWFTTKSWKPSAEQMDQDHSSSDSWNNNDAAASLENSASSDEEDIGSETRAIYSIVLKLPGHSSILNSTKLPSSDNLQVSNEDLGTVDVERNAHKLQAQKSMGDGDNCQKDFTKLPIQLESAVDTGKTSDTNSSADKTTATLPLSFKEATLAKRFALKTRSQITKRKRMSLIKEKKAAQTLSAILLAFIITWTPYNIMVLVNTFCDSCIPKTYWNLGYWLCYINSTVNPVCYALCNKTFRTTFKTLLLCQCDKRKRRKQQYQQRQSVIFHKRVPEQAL

[5] = target: T3, Muscarinic acetylcholine receptor M1 (Rattus norvegicus, UniProt P08482); assay: Activity at rat muscarinic acetylcholine receptor subtype 1 expressed in CHO cells by calcium mobilization assay; assay type: functional, cell-based; procedure, shortened: as §1
T3 sequence (P08482 whole entry): T2 sequence (P11229 whole entry) with A5V, T254S, P309S, R320K, A337G, I413V

[6] = target: T4, Muscarinic acetylcholine receptor M5 (Homo sapiens) (UniProt P08912); assay: Positive allosteric modulator activity at human muscarinic acetylcholine receptor subtype 5 expressed in CHO cell membranes assessed as fold shift in acetylcholine binding affinity by [3H]NMS binding based scintillation counting method
T4 sequence (whole entry): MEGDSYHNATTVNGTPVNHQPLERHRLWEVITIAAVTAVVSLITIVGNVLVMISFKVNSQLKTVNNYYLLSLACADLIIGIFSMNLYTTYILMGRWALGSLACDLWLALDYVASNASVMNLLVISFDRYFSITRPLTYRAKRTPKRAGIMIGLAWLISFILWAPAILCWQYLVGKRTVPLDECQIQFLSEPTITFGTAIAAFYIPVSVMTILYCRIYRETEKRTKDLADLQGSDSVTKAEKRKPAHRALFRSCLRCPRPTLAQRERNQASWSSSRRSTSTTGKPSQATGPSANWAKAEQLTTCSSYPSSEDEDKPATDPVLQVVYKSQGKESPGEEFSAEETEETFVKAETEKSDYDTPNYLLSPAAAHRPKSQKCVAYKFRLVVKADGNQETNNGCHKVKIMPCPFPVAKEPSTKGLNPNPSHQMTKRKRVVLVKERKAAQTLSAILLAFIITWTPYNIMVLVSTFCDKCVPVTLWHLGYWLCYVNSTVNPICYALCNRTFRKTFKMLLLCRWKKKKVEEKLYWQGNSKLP

[7] = test system: Plasma; assay: Fraction unbound in rat plasma at 5 uM incubated for 4 hrs at 37 degC by equilibrium dialysis based LC/MS/MS analysis; assay type: ADME, cell-free
Procedure, shortened: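 Fraction unbound measured in rat and human plasma and in rat brain homogenate.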

[8] = Volume of distribution at steady state in Sprague-Dawley rat 1 mg/kg, iv administered as single dose by LC/MS/MS utilizing electrospray ionization method; assay type: ADME, organism-based; parameters: dose 1 mg/kg, route intravenous; conditions: in vivo, read-out: Vdss

Chain of Muscarinic acetylcholine receptor M3 (Homo sapiens, UniProt P20309) (P20309 whole entry): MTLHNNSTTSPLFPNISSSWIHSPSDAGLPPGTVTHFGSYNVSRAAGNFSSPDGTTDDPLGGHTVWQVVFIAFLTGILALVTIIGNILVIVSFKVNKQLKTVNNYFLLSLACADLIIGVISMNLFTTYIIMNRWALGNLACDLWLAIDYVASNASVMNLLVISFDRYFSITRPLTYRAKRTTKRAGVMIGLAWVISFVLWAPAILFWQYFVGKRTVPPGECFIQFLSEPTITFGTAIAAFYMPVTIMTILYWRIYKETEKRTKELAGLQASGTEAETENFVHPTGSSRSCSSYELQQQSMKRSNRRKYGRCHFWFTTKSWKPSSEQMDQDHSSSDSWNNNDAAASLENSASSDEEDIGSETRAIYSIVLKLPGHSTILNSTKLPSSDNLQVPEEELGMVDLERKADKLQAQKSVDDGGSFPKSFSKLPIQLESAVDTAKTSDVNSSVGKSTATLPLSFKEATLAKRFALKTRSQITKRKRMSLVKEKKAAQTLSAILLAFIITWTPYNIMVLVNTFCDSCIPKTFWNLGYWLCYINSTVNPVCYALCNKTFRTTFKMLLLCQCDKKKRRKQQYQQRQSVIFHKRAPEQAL

In the case of `CCN(Cc1ccccc1C(F)(F)F)C(=O)C1CCN(S(=O)(=O)c2ccc3[nH]ncc3c2)CC1`, the EC50 [1] is reported as 2.1 µM, the EC50 [2] is reported as greater than 30 µM and the EC50 [3] is reported as 5.4 µM. The EC50 [4] was 3.1 µM, the EC50 [5] was 2 µM and the fold change (FC) [6] was 15. For the same compound, the Fu [7] was 0.014 and the Vd [8] was 1.6 L/kg.
